Publication PMC4629064 (Acta Pharmaceutica Sinica. B, 2014)
≈ marks a conversion by molar mass, not a printed value. Where “and” joins values, the source holds several entries; their conditions need not be identical. Identical values can stand only once.

Experiments:
[1] = Solubility of BA and BA–PC in water or octanol; assay type: physicochemical; details: octanol, 37 °C, organic solvent or mixture, thermodynamic from solid
[2] = Dispersible uniformity and stability in water; assay type: physicochemical; details: dispersed in water, 37 °C
Method in brief: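 Free test compound dispersed in water by simple agitation, alongside its phospholipid complex and complex-loaded self-microemulsifying formulation (drug:phospholipid molar ratios 1:1, 1:1.5, 1:2). Samples held at 37 °C in a water bath. Drug in the upper solution quantified by UV spectrophotometry at 316 nm at 0, 4, 8, 12 and 24 h. Bottles inspected visually for bottom precipitate.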

[3] = Caco-2 cell permeation study; assay type: in vitro ADME; details: human, Caco-2, pH 6.8
Caco-2 cells = experiment: Caco-2 cell permeation study; assay type: in vitro ADME; details: apical to basolateral, 187.5 μg/mL of BA, pH 6.8, 37 °C; mean±SD, n=3
[4] = test system: intestine segments (duodenum and jejunum, ileum, colon); experiment: In situ single-pass intestinal perfusion; assay type: in vivo, Sprague-Dawley rats; details: rat SPIP, 750 μg/mL BA in KR buffer pH 6.0, mean±SD, n=6
[5] = Oral bioavailability of BA–PC–SMEDDS and BA suspensions; details: both, Sprague-Dawley, rat, in vivo, 75 mg

solubility at 48 h [1]: 136 ± 12 µg/mL (≈ 305 µM)
Precipitate at the bottom of the bottles (visual) [2]: precipitates
Concentration of BA in the upper solution, initially ([2]; initially): nearly zero
Papp A→B at 180 min, 187.5 μg/mL [3]: 0.119 ± 0.092 ×10⁻⁶ cm/s
Papp B→A at 180 min, 187.5 μg/mL [3]: 0.365 ± 0.096 ×10⁻⁶ cm/s
efflux ratio at 180 min, 187.5 μg/mL [3]: 3.07
Peff, Colon ([4]; colon): 0.506±0.088 ×10^−4, cm/s
Peff, Duodenum+jejunum ([4]; duodenum+jejunum): 0.139±0.035 ^⁎ ×10^−4, cm/s
Peff, Ileum ([4]; ileum): 0.252±0.081 ^⁎ ×10^−4, cm/s
AUC [5]: 7610 ± 1580 ng·h/mL
Cmax [5]: 1840 ± 470 ng/mL
Tmax [5]: 1.5 h
SMILES: O=C(O)[C@H]1O[C@@H](Oc2cc3oc(-c4ccccc4)cc(=O)c3c(O)c2O)[C@H](O)[C@@H](O)[C@@H]1O [BA, 5,6-dihydroxy-4-oxygen-2-phenyl-4H-1-benzopyran-7-β-D-glucopyranoseacid]
Papp through Caco-2 monolayer (Caco-2 cells): 0.037 ×10^−6, cm/s and 0.037±0.012 ×10^−6, cm/s
